Experimental data as given in ChEMBL document CHEMBL1137919, “Dipeptidyl aspartyl fluoromethylketones as potent caspase inhibitors: SAR of the N-protecting group” (Bioorg Med Chem Lett, 2004).

Key:
Caspase-9 = biological target: T1, Caspase-9 (Homo sapiens, UniProt P55211); test: Inhibition concentration required against caspase-9
T1 sequence (P55211 whole entry): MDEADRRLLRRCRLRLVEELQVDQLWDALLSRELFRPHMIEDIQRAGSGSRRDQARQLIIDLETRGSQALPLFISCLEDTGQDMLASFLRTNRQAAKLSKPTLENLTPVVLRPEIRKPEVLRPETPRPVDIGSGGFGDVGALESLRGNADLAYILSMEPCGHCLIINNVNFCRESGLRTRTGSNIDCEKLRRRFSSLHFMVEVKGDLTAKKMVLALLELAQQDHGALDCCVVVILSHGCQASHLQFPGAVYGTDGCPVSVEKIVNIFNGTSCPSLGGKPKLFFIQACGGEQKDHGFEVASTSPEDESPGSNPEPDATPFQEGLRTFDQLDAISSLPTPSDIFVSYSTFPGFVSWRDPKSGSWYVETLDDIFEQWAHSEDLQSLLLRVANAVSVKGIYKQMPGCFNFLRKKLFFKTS

[1] = Percent survival of the mice after 6 hr treatment was determined after induction of apoptosis by anti-Fas antibody; Dose is 1 mg/kg; type: functional; settings: Mus musculus
How it was run: (§1)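 Mouse anti-Fas lethality model: mice given 8 µg anti-Fas monoclonal antibody (clone JO-2) IV, then 5 min later an IV dose of inhibitor (0.25–10 mg/kg) or vehicle. The aqueous vehicle contained 50 mM Tris–HCl. Six mice per group. Survivors were counted at 1, 3, 6 and 24 h and at 5 days, expressed as % of the animals in the group.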

[2] = Percent survival of the mice after 24 hr treatment was determined after induction of apoptosis by anti-Fas antibody; Dose is 0 mg/kg; type: functional, Mus musculus; how it was run: as §1
Caspase-3 = biological target: T2, Caspase-3 (Homo sapiens, UniProt P42574); test: Inhibitory activity against human recombinant caspase-3
T2 sequence (P42574 whole entry): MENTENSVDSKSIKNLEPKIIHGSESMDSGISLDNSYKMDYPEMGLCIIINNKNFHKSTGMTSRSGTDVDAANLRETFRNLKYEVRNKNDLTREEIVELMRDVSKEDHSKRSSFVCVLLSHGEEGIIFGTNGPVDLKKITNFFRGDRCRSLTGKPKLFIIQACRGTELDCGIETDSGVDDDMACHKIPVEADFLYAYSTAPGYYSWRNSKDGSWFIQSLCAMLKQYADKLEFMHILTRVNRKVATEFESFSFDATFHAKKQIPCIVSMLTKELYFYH

[3] = biological target: T3, Calpain-1 catalytic subunit (Homo sapiens, UniProt P07384); test: Inhibition concentration required against calpain-1
T3 sequence (P07384 whole entry): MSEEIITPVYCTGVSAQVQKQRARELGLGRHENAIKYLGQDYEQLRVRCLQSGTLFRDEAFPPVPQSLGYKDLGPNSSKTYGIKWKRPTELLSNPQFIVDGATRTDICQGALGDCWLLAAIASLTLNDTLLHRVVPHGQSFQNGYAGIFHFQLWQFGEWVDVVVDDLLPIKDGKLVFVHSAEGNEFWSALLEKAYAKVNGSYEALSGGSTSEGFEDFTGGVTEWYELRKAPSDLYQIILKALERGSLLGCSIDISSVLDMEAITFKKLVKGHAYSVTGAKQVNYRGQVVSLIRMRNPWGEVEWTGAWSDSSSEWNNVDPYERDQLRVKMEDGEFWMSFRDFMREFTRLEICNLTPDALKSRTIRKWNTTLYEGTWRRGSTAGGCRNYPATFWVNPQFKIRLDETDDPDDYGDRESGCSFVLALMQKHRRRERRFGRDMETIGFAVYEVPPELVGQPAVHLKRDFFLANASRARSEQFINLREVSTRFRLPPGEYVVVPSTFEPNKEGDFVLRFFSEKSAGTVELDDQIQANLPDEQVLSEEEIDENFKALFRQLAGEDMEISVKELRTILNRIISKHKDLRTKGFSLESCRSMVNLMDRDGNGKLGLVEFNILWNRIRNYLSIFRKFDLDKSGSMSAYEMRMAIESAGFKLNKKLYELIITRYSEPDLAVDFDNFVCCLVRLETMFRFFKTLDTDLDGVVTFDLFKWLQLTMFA

[4] = Percent survival of the mice after 3h treatment was determined after induction of apoptosis by anti-Fas antibody; Dose is 0 mg/kg; type: functional, Mus musculus; how it was run: as §1
[5] = Inhibition concentration required against factor Xa
[6] = Percent survival of the mice after 5 days treatment was determined after induction of apoptosis by anti-Fas antibody; Dose is 0.5 mg/kg; type: functional; settings: Mus musculus, 120 h; how it was run: as §1
[7] = Percent survival of the mice after 5 days treatment was determined after induction of apoptosis by anti-Fas antibody; Dose is 10 mg/kg; type: functional; settings: Mus musculus, 120 h; how it was run: as §1
[8] = Percent survival of the mice after 1 hr treatment was determined after induction of apoptosis by anti-Fas antibody; Dose is 10 mg/kg; type: functional; settings: Mus musculus; how it was run: as §1
[9] = Percent survival of the mice after 3h treatment was determined after induction of apoptosis by anti-Fas antibody; Dose is 0.5 mg/kg; type: functional; settings: Mus musculus; how it was run: as §1
[10] = Percent survival of the mice after 24 hr treatment was determined after induction of apoptosis by anti-Fas antibody; Dose is 1 mg/kg; type: functional; settings: Mus musculus; how it was run: as §1
[11] = Percent survival of the mice after 6 hr treatment was determined after induction of apoptosis by anti-Fas antibody; Dose is 10 mg/kg; type: functional; settings: Mus musculus; how it was run: as §1
[12] = Inhibition concentration required against caspase-1
[13] = Percent survival of the mice after 5 days treatment was determined after induction of apoptosis by anti-Fas antibody; Dose is 0.25 mg/kg; type: functional; settings: Mus musculus, 120 h; how it was run: as §1
[14] = Percent survival of the mice after 3h treatment was determined after induction of apoptosis by anti-Fas antibody; Dose is 10 mg/kg; type: functional; settings: Mus musculus; how it was run: as §1
[15] = Percent survival of the mice after 6 hr treatment was determined after induction of apoptosis by anti-Fas antibody; Dose is 0.5 mg/kg; type: functional; settings: Mus musculus; how it was run: as §1
[16] = Percent survival of the mice after 1 hr treatment was determined after induction of apoptosis by anti-Fas antibody; Dose is 0.25 mg/kg; type: functional; settings: Mus musculus; how it was run: as §1
[17] = Percent survival of the mice after 24 hr treatment was determined after induction of apoptosis by anti-Fas antibody; Dose is 0.25 mg/kg; type: functional; settings: Mus musculus; how it was run: as §1
[18] = Percent survival of the mice after 1 hr treatment was determined after induction of apoptosis by anti-Fas antibody; Dose is 0.5 mg/kg; type: functional; settings: Mus musculus; how it was run: as §1
Caspase-7 = biological target: T4, Caspase-7 (Homo sapiens, UniProt P55210); test: Inhibition concentration required against caspase-7
T4 sequence (P55210 whole entry): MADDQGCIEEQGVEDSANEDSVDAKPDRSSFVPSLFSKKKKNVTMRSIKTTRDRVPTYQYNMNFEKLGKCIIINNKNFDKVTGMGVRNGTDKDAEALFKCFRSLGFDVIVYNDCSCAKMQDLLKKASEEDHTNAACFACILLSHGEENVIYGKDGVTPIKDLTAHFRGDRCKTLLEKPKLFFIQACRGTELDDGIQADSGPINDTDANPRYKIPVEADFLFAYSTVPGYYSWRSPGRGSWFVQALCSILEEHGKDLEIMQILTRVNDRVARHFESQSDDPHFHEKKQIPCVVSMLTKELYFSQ

[19] = Percent survival of the mice after 5 days treatment was determined after induction of apoptosis by anti-Fas antibody; Dose is 0 mg/kg; type: functional, Mus musculus; how it was run: as §1
[20] = Percent survival of the mice after 1 hr treatment was determined after induction of apoptosis by anti-Fas antibody; Dose is 0 mg/kg; type: functional, Mus musculus; how it was run: as §1
[21] = Percent survival of the mice after 5 days treatment was determined after induction of apoptosis by anti-Fas antibody; Dose is 1 mg/kg; type: functional; settings: Mus musculus, 120 h; how it was run: as §1
[22] = Percent survival of the mice after 6 hr treatment was determined after induction of apoptosis by anti-Fas antibody; Dose is 0.25 mg/kg; type: functional; settings: Mus musculus; how it was run: as §1
[23] = Percent survival of the mice after 24 hr treatment was determined after induction of apoptosis by anti-Fas antibody; Dose is 10 mg/kg; type: functional; settings: Mus musculus; how it was run: as §1
[24] = Percent survival of the mice after 3h treatment was determined after induction of apoptosis by anti-Fas antibody; Dose is 0.25 mg/kg; type: functional; settings: Mus musculus; how it was run: as §1
Caspase-8 = Caspase-8 (Homo sapiens, UniProt Q14790); test: Inhibition concentration required against caspase-8
Sequence of Caspase-8 (Q14790 217-374 limits assumed): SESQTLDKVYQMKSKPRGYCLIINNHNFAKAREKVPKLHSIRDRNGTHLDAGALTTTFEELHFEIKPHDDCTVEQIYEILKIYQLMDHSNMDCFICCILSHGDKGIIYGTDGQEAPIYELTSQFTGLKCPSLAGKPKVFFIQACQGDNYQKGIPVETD
Sequence of Caspase-8 (Q14790 385-479 limits assumed): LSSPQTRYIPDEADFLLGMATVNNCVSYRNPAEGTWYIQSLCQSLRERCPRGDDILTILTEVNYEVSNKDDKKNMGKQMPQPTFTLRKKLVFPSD

[25] = Percent survival of the mice after 3h treatment was determined after induction of apoptosis by anti-Fas antibody; Dose is 1 mg/kg; type: functional; settings: Mus musculus; how it was run: as §1
[26] = Percent survival of the mice after 24 hr treatment was determined after induction of apoptosis by anti-Fas antibody; Dose is 0.5 mg/kg; type: functional; settings: Mus musculus; how it was run: as §1
HeLa = test: Protecting effect against apoptosis induced by TNF-alpha in HeLa cells was determined; type: functional, Homo sapiens
How it was run: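 HeLa cells exposed to TNF-a to induce apoptosis, with test inhibitor present. Viability read out as calcein AM uptake. The value reported is the inhibitor concentration giving 50% cell protection.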

[27] = Inhibition concentration required against cathepsin B; set-up: species or system Homo sapiens
[28] = Percent survival of the mice after 6 hr treatment was determined after induction of apoptosis by anti-Fas antibody; Dose is 0 mg/kg; type: functional, Mus musculus; how it was run: as §1
[29] = Percent survival of the mice after 1 hr treatment was determined after induction of apoptosis by anti-Fas antibody; Dose is 1 mg/kg; type: functional; settings: Mus musculus; how it was run: as §1

With `CC(C)[C@H](NC(=O)OCc1ccc(Cl)cc1Cl)C(=O)NC(CC(=O)O)C(=O)CF` (stereo not given in full) the IC50 (Caspase-9) was 0.009 µM, the survival at 1 mg/kg [1] was 100% and the Survival [2] was 0%. The IC50 (Caspase-3) was 0.025 µM, the IC50 [3] was ~5 µM and the Survival [4] was 0%. The IC50 [5] was > 100 µM, the survival at 0.5 mg/kg [6] was 50% and the survival at 10 mg/kg [7] was 100%. For the same compound, the survival at 10 mg/kg [8] was 100%, the survival at 0.5 mg/kg [9] was 100% and the survival at 1 mg/kg [10] was 100%. It also gave a survival at 10 mg/kg [11] of 100%, an IC50 [12] of 0.026 µM and a survival at 0.25 mg/kg [13] of 16%. The survival at 10 mg/kg [14] was 100%, the survival at 0.5 mg/kg [15] was 83% and the survival at 0.25 mg/kg [16] was 100%. For the same compound, the survival at 0.25 mg/kg [17] was 33%, the survival at 0.5 mg/kg [18] was 100% and the IC50 (Caspase-7) was 0.01 µM. For the same compound, the Survival [19] was 0%, the Survival [20] was 0% and the survival at 1 mg/kg [21] was 100%. The survival at 0.25 mg/kg [22] was 83%, the survival at 10 mg/kg [23] was 100% and the survival at 0.25 mg/kg [24] was 100%. It also gave an IC50 (Caspase-8) of 0.006 µM, a survival at 1 mg/kg [25] of 100% and a survival at 0.5 mg/kg [26] of 50%. The Protection (HeLa) was 100 nM, the IC50 [27] was ~10 µM and the Survival [28] was 0%. For the same compound, the survival at 1 mg/kg [29] was 100%.
For `CC(C)[C@H](NC(=O)OCc1cc(Cl)ccc1Cl)C(=O)NC(CC(=O)O)C(=O)CF` (stereo not given in full), the Protection (HeLa) was 100 nM.
With `CC(C)[C@H](NC(=O)OCc1ccc(Cl)c(Cl)c1)C(=O)NC(CC(=O)O)C(=O)CF` (stereo not given in full) the Protection (HeLa) was 150 nM.
For `COC(=O)N[C@H](C(=O)NC(CC(=O)O)C(=O)CF)C(C)C` (stereo not given in full), the Protection (HeLa) was 500 nM.
`CC(C)[C@H](NC(=O)OCc1ccccc1)C(=O)NC(CC(=O)O)C(=O)CF` (stereo not given in full) gave a Protection (HeLa) of 250 nM.
`CC(C)[C@H](NC(=O)OCC1CCCC1)C(=O)NC(CC(=O)O)C(=O)CF` (stereo not given in full) showed a Protection (HeLa) of 300 nM.
Work on `CC(C)[C@H](NC(=O)OCc1ccc(F)cc1)C(=O)NC(CC(=O)O)C(=O)CF` (stereo not given in full) yielded a Protection (HeLa) of 150 nM.
